Measurements published in ChEMBL document CHEMBL1799956, “Convergent synthesis and biological evaluation of 2-amino-4-(3',4',5'-trimethoxyphenyl)-5-aryl thiazoles as microtubule targeting agents” (J Med Chem, 2011).
Active and inactive are the calls of the source. No cut-off for these calls is given here.

Tests used:
HeLa [1] = experiment: Cell cycle arrest in human HeLa cells assessed as increase of cell population at G2/M phase after 24 hrs using propidium iodide staining by flow cytometry; assay type: functional, cell-based
HeLa [2] = experiment: Induction of apoptosis in human HeLa cells assessed as increase in mitochondrial ROS production at 100 nM after 48 hrs using H2DCFDA staining by flow cytometry; assay type: functional, cell-based
HeLa [3] = experiment: Induction of apoptosis in human HeLa cells assessed as no change in mitochondrial potential at 100 nM after 48 hrs using JC-1 staining by flow cytometry; assay type: functional, cell-based
Jurkat [4] = experiment: Cell cycle arrest in human Jurkat cells assessed as decrease of cell population at S phase at 1 to 100 nM after 48 hrs using propidium iodide staining by flow cytometry; assay type: functional, cell-based
LoVo = experiment: Fold resistance, ratio of IC50 for human doxorubicin-resistant LoVo cells overexpressing P-gp to IC50 for human LoVo cells; assay type: functional
Summary of the method: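 Fold resistance taken as the ratio of IC50 in the resistant line to IC50 in the parental line, each IC50 from dose-response curves of at least three independent experiments.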

Tubulin (Homo sapiens) = Tubulin (Homo sapiens) (UniProt P68371+Q9H4B7+P0DPH7+P68366+Q13509+Q71U36+P04350+Q3ZCM7+P07437+P68363+Q9BQE3+Q6PEY2+Q13885+Q9BVA1+Q9BUF5); experiment: Induction of microtubule disassembly with spherical morphology in human HeLa cells at 10 nM after 24 hrs using DAPI-staining by fluorescence microscopy; assay type: cell-based
Summary of the method: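 HeLa cells were exposed to 10 or 100 nM compound for 24 or 48 h, then fixed. Microtubules were stained with FITC-conjugated anti-β-tubulin antibody and imaged by confocal/fluorescence microscopy at 60× magnification.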

Jurkat [5] = experiment: Induction of apoptosis in human Jurkat cells assessed as abnormal mitotic figures at 10 uM after 24 to 48 hrs using Giemsa's staining by microscopic analysis; assay type: functional, cell-based
Summary of the method: (§1)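 Giemsa staining, then light-microscope examination of cell morphology. HeLa and Jurkat cells were exposed to compound for 24 and 48 h. Magnification 60×.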

HeLa [6] = experiment: Induction of apoptosis in human HeLa cells assessed as decrease in Bax expression at […] after 48 hrs by Western blot analysis; assay type: functional, cell-based
Summary of the method: (§2)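 Treated HeLa whole-cell lysates separated by SDS-PAGE and immunoblotted for PARP cleavage, Bcl-2, Bax, pro-caspase-9 and pro-caspase-2.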

HeLa [7] = experiment: Induction of apoptosis in human HeLa cells assessed as formation of large cells at 10 uM after 24 to 48 hrs using Giemsa's staining by microscopic analysis; assay type: functional, cell-based
Summary of the method: (§3)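 HeLa treated 48 h, Giemsa stained and examined by light microscopy at 60× magnification.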

HeLa [8] = experiment: Induction of apoptosis in human HeLa cells assessed activation of caspase 9 at […] after 24 hrs by Western blot analysis; assay type: functional, cell-based; summary of the method: as §2
HeLa [9] = experiment: Cell cycle arrest in human HeLa cells assessed as decrease of cell population at S phase at 100 nM after 24 hrs using propidium iodide staining by flow cytometry; assay type: functional, cell-based
HeLa [10] = experiment: Induction of apoptosis in human HeLa cells assessed as multinucleation at 10 uM after 24 to 48 hrs using Giemsa's staining by microscopic analysis; assay type: functional, cell-based; summary of the method: as §1
HeLa [11] = experiment: Induction of cell cycle arrest at G2/M phase in human HeLa cells assessed as decrease in phosphorylated Cdc2(Y15) expression at 10 to 100 nM after 48 hrs by Western blot analysis; assay type: functional, cell-based
Summary of the method: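 Immunoblot of HeLa lysates after 24 or 48 h of compound treatment at the indicated concentrations. Probed for cyclin B1, p-Cdc2 Y15 and Cdc25c. Slower-migrating Cdc25c bands were taken as a change in phosphorylation.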

HT-29 = experiment: Antiproliferative activity against human HT-29 cells assessed as growth inhibition after 72 hrs by MTT assay; assay type: functional, cell-based; details: HT-29, 72 h
HeLa [12] = experiment: Induction of morphological changes in human HeLa cells assessed as appearance of giant interphase with multiple nuclei of different sizes at 10 nM after 24 hrs using phalloidintetramethylrhodamine B isothiocyanate staining by microscopy; assay type: functional, cell-based
Summary of the method: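 HeLa cells were incubated with compound for 24 h. F-actin was stained with a phalloidin–tetramethylrhodamine B isothiocyanate conjugate and nuclei were counterstained with DAPI. Cells were then examined by fluorescence microscopy.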

HeLa [13] = experiment: Induction of apoptosis in human HeLa cells assessed as DNA condensation at 100 uM after 24 to 48 hrs using Giemsa's staining by microscopic analysis; assay type: functional, cell-based; summary of the method: as §3
HeLa [14] = experiment: Cell cycle arrest in human HeLa cells assessed as decrease of cell population at G1 phase at 1 to 100 nM after 24 hrs using propidium iodide staining by flow cytometry; assay type: functional, cell-based
HeLa [15] = experiment: Induction of apoptosis in human HeLa cells assessed as decrease in Bax expression at […] after 24 hrs by Western blot analysis; assay type: functional, cell-based; summary of the method: as §2
CCRF-CEM = experiment: Antiproliferative activity against human CEM cells assessed as growth inhibition after 72 hrs by MTT assay; assay type: functional, cell-based
Jurkat [16] = experiment: Cell cycle arrest in human Jurkat cells assessed as decrease of cell population at S phase at 100 nM after 24 hrs using propidium iodide staining by flow cytometry; assay type: functional, cell-based

For `CCOc1ccc(-c2sc(N)nc2-c2cc(OC)c(OC)c(OC)c2)cc1`, the Activity (HeLa [1]) was “Dose-dependent effect”, the Activity (HeLa [2]) was “Active” and the Activity (HeLa [3]) was “inactive”. For the same molecule, the Activity (Jurkat [4]) was “Active”, the “Ratio IC50” value (LoVo) was 0.9 and the Activity (Tubulin (Homo sapiens)) was “Active”. The Activity (Jurkat [5]) was “Active”, the Activity (HeLa [6]) was “Active” and the Activity (HeLa [7]) was “Active”. The Activity (HeLa [8]) was “inactive”, the Activity (HeLa [9]) was “Active” and the Activity (HeLa [10]) was “Active”. For the same molecule, the Activity (HeLa [11]) was “Active”, the IC50 (HT-29) was 0.0382 µM and the Activity (HeLa [12]) was “Active”. The Activity (HeLa [13]) was “Active”, the Activity (HeLa [14]) was “Active” and the Activity (HeLa [15]) was “inactive”. The IC50 (CCRF-CEM) was 0.0009 µM and the Activity (Jurkat [16]) was “Active”.
